# Yeast life ext: extends the lifespan of yeast. inhibition of the nicotinamide effect, % at 10 µM. S. cerevisiae growth with nicotinamide, OD615; deaD strain in restrictive glucose medium. AID 775. hit rate 0.68% among 130,000;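 active means inhibition above a set limit, placed 3 SD over the median of all compounds, cut at about 26% in these data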
#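 assay system = DeaD-strain S. cerevisiae | buffer or medium = restrictive glucose medium | reagent = 1.5 mM nicotinamide | compound = 10 µM single point, 0.25% DMSO | incubation = 48 h compound exposure at 30 °C, humidified | signal = OD615 measurement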
# RAM network inh: yeast RAM network inhibition; S. cerevisiae dse1pr::URA3 reporter, 5-FOA growth OD615, 2 d; analog-sensitive cbk1-as2 kinase mutant strain; inhibition, % at 50 µM; hit rate 1.8% among 190,000; AID 868;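 active means inhibition above a set limit, 3 SD over mean compound inhibition, cut at about 8.4% in these data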;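 further: inhibition rescues growth on 5-FOA so higher OD means more RAM inhibition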
# SDO1 yeast rescue: restores growth of sdo1-depleted yeast. hit rate 0.21% among 140,000. z-score at 10 µM. S. cerevisiae sdo1-depleted JHY4D growth rescue, OD600 30 h; hits give high values; pdr5 snq2 efflux-pump mutant strain;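 active means z-score above 3 at both the 24 hr and the 30 hr optical density reads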
# BB579 growth dn: yeast BB579 growth reduction in restrictive medium. hit rate 0.51% among 140,000. inhibition, % at 10 µM. S. cerevisiae BB579 growth, OD615, 48 h;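 active means inhibition above a set limit, 3 SD over the mean compound inhibition, cut at about 44% in these data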
#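 Assay system – yeast BB579 (DeaD) · Dosing – single compound dose of 10 µM, 0.25% DMSO final · Detection – OD615 turbidity measurement · Buffer or medium – CSMM-D restrictive synthetic medium containing dextrose (glucose) · Benchmarks – positive control amphotericin B 10 µg/mL · Incubation – 48 h exposure, 30 °C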
# Hits are given with their value; – = inactive; · = no result given. Sampled rows, rich in hits. Any-hit rate of the full collection: about 2.7%.
SMILES,Yeast life ext,RAM network inh,SDO1 yeast rescue,BB579 growth dn
CCC1CCCCN1C(=O)COc1ccccc1NC(C)=O (stereo not drawn),·,–,·,·
O=C(CCc1ccccn1)N1CCCC(CNS(=O)(=O)c2cccs2)C1 (stereo not drawn),·,–,·,·
CN(C)CCNC(=O)CNC(=S)N(CCCN1CCOCC1)Cc1cccs1,·,–,·,·
COCCn1c(SCC(=O)Nc2cccc(C)n2)nnc1-c1ccco1,·,–,·,·
CC(OC(=O)c1oc2ccccc2c1COc1ccccc1)C(=O)NC(N)=O (stereo not drawn),·,–,·,·
C=CCOc1ccc(/C=C2\C(=N)N3N=C(S(=O)(=O)CC)SC3=NC2=O)cc1OC,·,9.6,·,·
CCCCOc1ccc(S(=O)(=O)NNC(=O)c2cc3ccccc3o2)cc1,–,10,–,–
Cc1no[n+]([O-])c1COc1ccc(/C=N/n2nnnc2N)cc1,–,–,–,–
CNC(=S)N(Cc1ccc(OC)cc1)Cc1cc2cc(C)ccc2[nH]c1=O,·,8.5,·,·
COc1cccc(-c2nc3n(n2)C(c2ccc4c(c2)OCO4)C(C(N)=O)=C(C)N3)c1 (stereo not drawn),–,10.5,–,–
CCCCCCCCCOC(=O)C(CC(=O)O)N1CCOCC1 (stereo not drawn),29.4,–,–,–
COC(=O)c1ccccc1NC(=S)N(Cc1ccc2c(c1)OCO2)Cc1cc2cc(OC)ccc2[nH]c1=O,–,8.5,–,–
CSC(=S)N/N=C/c1ccccc1,·,–,·,·
COc1cc(OC)cc(C(=O)NC(=S)NCCc2ccccc2)c1,–,10.4,–,–
COc1ccc(C2C=C(c3ccc(Br)s3)Nc3ncnn32)cc1OC (stereo not drawn),–,8.4,–,–
Cc1sc2nc(C3CCCCC3)nc(SCC(=O)N3CC(=O)Nc4ccccc43)c2c1C,–,8.5,–,–
O=C1Nc2ccccc2N(O)N1c1cc(-c2ccccc2)[nH]n1,·,–,·,·
COc1cc(/C=N/NC(=O)c2cccc([N+](=O)[O-])c2)ccc1OCc1ccccc1,–,–,–,–
CCCCCCCCOC(=O)CCc1c(C)[nH]c(=S)[nH]c1=O,–,8.8,–,–
COc1cccc(-c2nnc(SCC(=O)N3CCCc4ccccc43)o2)c1,–,8.5,–,–
O=C1C(=O)N(CCN2CCOCC2)C(c2ccccn2)/C1=C(/O)c1ccccc1 (stereo not drawn),26.0,–,–,–
CCOc1cc(/C=C2\CCCC(C(=O)C(F)(F)F)=C2O)ccc1O,–,9.1,–,–
COC(CNC(=O)C(=O)NCC1OCCN1C(=O)c1ccc(Cl)cc1)OC (stereo not drawn),–,–,–,–
COc1ccc(-c2nc(CSCC(=O)N3CCc4ccccc43)c(C)o2)cc1OC,–,–,–,–
CC(C)c1ccc2occ(-c3nn[nH]n3)c(=O)c2c1,59.3,–,–,–
SMILES,Yeast life ext,RAM network inh,SDO1 yeast rescue,BB579 growth dn
Cc1sc(-n2c(C)ccc2C)c(C#N)c1C,–,–,–,–
O=C(CCCSc1nnc(Nc2ccccc2F)s1)N1CCOCC1,·,–,·,·
CCN(CC)S(=O)(=O)c1ccc(OCCNS(C)(=O)=O)cc1,·,–,·,·
COc1cc(C(C[N+](=O)[O-])c2c(-c3ccccc3)cc3ccccn23)cc(OC)c1OC (stereo not drawn),77.6,–,–,–
CCOc1cc(/C=N/N=C2/NC(=O)C(CC(=O)O)S2)ccc1OCc1ccccc1Cl (stereo not drawn),·,–,·,·
CCOc1ccc(/C=C/C(O)=C2/C(=O)NC3(C)CC2c2ccccc2O3)cc1OC (stereo not drawn),·,–,·,·
Cc1cccn2c(/C=N/OCc3cccc(F)c3)c(-c3ccc(Cl)cc3)nc12,–,9.3,–,–
CCC(C)NC(=O)CNC(=S)N(Cc1ccccc1F)C1CCCCC1 (stereo not drawn),·,–,·,·
CN(C)/C=C1\C(=O)ON=C1c1ccccc1,·,–,·,·
COC(=O)c1c(NC(=O)CCC(=O)O)sc2c1CCCCC2,–,–,–,–
Cc1ccc(Cl)c2c1=NC(=O)C=2c1[nH]c(=S)[nH]c1O,·,–,·,·
COc1ccc(C(C)=O)cc1COC(=O)c1cnc(Cl)c(Cl)c1,·,9.9,·,·
Cc1ccc(S(=O)(=O)NN2C(=O)/C(=C/c3cccn3C)SC2=S)cc1,29.5,–,–,–
COCc1cc(C)nc(N/N=C/c2ccc(-c3ccc(Cl)cc3[N+](=O)[O-])o2)c1C#N,·,–,·,·
COc1ccc([N+](=O)[O-])cc1NC(=O)c1ccc(CN(c2ccc(C)c(C)c2)S(C)(=O)=O)cc1,–,9.7,–,–
COc1ccc(/C=N/NC(=O)c2csc(-n3nc(C)cc3C(F)(F)F)n2)cc1,142,–,–,–
O=C(NCc1ccccc1)C1=C[C@H](C2CCCCC2)C[C@H](OCc2ccc(CO)cc2)O1,·,11.2,·,·
CCOC(=O)C1=C(N)OC2=C(C(=O)CCC2)C1c1ccc(C)s1 (stereo not drawn),–,–,–,–
CCCCOC(=O)c1ccc(NC(=S)NC(=O)c2c(Cl)cnn2CC)cc1,–,–,–,–
